# According to ChEMBL document CHEMBL2034974, “Design, synthesis and structure-activity relationships of new triazole derivatives containing N-substituted phenoxypropylamino side chains” (2012):
# How the values were obtained:
# Assay type in all cases: functional
# [1] = system: Pichia kudriavzevii; test: Antifungal activity against Candida krusei after 24 hrs by serial dilution method
# In short: (§1)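 NCCLS broth microdilution in 96-well plates, with ATCC or clinical isolate strains. Medium was RPMI 1640 buffered with 0.165 M MOPS, and compounds were dissolved in DMSO and serially diluted in medium. Yeasts were incubated at 35 °C and growth was read at 24 h. MIC80 was taken as the lowest concentration giving ≥80% growth inhibition versus the drug-free control.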
# [2] = system: Candida albicans; test: Antifungal activity against Candida albicans after 24 hrs by serial dilution method; in short: as §1
# [3] = system: Candida parapsilosis; test: Antifungal activity against Candida parapsilosis after 24 hrs by serial dilution method; settings: Lodderomyces parapsilosis; in short: as §1
# [4] = system: Cryptococcus neoformans; test: Antifungal activity against Cryptococcus neoformans after 72 hrs by serial dilution method
# In short: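 Cryptococcus yeast, ATCC or clinical isolate, tested by NCCLS serial dilution in 96-well plates with RPMI 1640 plus 0.165 M MOPS. Compounds were dissolved in DMSO and serially diluted in medium. Incubation was at 35 °C with MIC80 read at 72 h, defined as the lowest concentration giving ≥80% growth inhibition relative to control.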
# [5] = system: Candida tropicalis; test: Antifungal activity against Candida tropicalis after 24 hrs by serial dilution method; in short: as §1
# [6] = system: Trichophyton rubrum; test: Antifungal activity against Trichophyton rubrum by serial dilution method
# In short: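 Dermatophyte, ATCC or clinical isolate, tested by NCCLS serial-dilution microtest in RPMI 1640 buffered with 0.165 M MOPS. Compounds were dissolved in DMSO and diluted serially in medium, and incubation was at 28 °C. The endpoint was MIC80, the lowest concentration reducing turbidity to ≥80% inhibition of control growth.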
SMILES,MIC80 [1] [µg/mL],MIC80 [2] [µg/mL],MIC80 [3] [µg/mL],MIC80 [4] [µg/mL],MIC80 [5] [µg/mL],MIC80 [6] [µg/mL]
CC(C)(C)OC(=O)CN(CCCOc1ccc(Br)cc1)CC(O)(Cn1cncn1)c1ccc(F)cc1F (racemic),4,4,64,64,16,64
CCOC(=O)CN(CCCOc1ccc(Br)cc1)CC(O)(Cn1cncn1)c1ccc(F)cc1F (racemic),32,4,16,32,16,16
COC(=O)CN(CCCOc1ccc(Br)cc1)CC(O)(Cn1cncn1)c1ccc(F)cc1F (racemic),4,2,64,8,4,8
OC(CN(CCCOc1ccc(Br)cc1)Cc1ccc(F)cc1)(Cn1cncn1)c1ccc(F)cc1F (racemic),8,4,2,32,8,16
Cc1ccc(CN(CCCOc2ccc(Br)cc2)CC(O)(Cn2cncn2)c2ccc(F)cc2F)cc1 (racemic),8,4,0.5,64,8,64
OC(CN(CCCOc1ccc(Br)cc1)Cc1ccccc1)(Cn1cncn1)c1ccc(F)cc1F (racemic),4,2,32,16,8,4
CCCCN(CCCOc1ccc(Br)cc1)CC(O)(Cn1cncn1)c1ccc(F)cc1F (racemic),4,2,4,4,4,16
CCCN(CCCOc1ccc(Br)cc1)CC(O)(Cn1cncn1)c1ccc(F)cc1F (racemic),4,2,> 64,4,2,8
CCN(CCCOc1ccc(Br)cc1)CC(O)(Cn1cncn1)c1ccc(F)cc1F (racemic),4,0.5,2,1,1,2
OC(CNCCCOc1ccc(Br)cc1)(Cn1cncn1)c1ccc(F)cc1F (racemic),< 0.125,0.0313,0.5,1,< 0.125,0.5
CC(C)(C)OC(=O)CN(CCCOc1ccccc1)CC(O)(Cn1cncn1)c1ccc(F)cc1F (racemic),8,4,> 64,> 64,8,64
C=CCN(CCCOc1ccccc1)CC(O)(Cn1cncn1)c1ccc(F)cc1F (racemic),1,0.25,64,2,1,1
C#CCN(CCCOc1ccccc1)CC(O)(Cn1cncn1)c1ccc(F)cc1F (racemic),1,0.25,8,4,4,4
OC(Cn1cncn1)(Cn1cncn1)c1ccc(F)cc1F [FLUCONAZOLE],4,0.5,1,2,1,1
CCC(C)n1ncn(-c2ccc(N3CCN(c4ccc(OCC5COC(Cn6cncn6)(c6ccc(Cl)cc6Cl)O5)cc4)CC3)cc2)c1=O (stereo not given) [ITRACONAZOLE],1,0.125,4,0.5,< 0.125,0.125
